Assay results of several laboratories.
Lines come from different studies, so protocols differ.
Target: Serine/threonine-protein kinase Nek5 (NEK5, Homo sapiens, UniProt Q6P3R8)
Sequence (Q6P3R8 1-708, as in one of the studies): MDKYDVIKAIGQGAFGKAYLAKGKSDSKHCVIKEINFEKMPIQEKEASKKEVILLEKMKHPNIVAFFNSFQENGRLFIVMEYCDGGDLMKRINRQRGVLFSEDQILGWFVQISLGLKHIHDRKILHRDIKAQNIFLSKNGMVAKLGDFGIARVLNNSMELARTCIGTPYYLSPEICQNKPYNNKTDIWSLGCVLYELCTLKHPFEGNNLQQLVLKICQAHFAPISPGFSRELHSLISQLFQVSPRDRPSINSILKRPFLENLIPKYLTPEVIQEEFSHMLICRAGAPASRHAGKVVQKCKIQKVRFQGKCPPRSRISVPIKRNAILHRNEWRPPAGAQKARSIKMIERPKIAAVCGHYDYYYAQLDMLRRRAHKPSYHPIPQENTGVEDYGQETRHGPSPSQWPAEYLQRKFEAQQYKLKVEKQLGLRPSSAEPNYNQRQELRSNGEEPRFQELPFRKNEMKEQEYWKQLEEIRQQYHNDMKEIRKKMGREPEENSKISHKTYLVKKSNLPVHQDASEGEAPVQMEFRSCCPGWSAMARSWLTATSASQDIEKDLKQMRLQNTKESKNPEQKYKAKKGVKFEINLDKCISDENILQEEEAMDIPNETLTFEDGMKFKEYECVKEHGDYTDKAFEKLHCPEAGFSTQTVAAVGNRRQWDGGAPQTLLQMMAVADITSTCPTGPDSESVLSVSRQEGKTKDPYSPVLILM

SMILES	effect on	method	concentration	remaining binding
C=CC(=O)N1CCC(C(=O)NCC(=O)N2CCN(c3nc(-c4cnc(N)nc4C(F)F)nc(N4CCOCC4)n3)CC2)CC1	binding	competition with immobilised ligand	1 µM	100%
C[C@H](c1ccc(F)cc1)N(Cc1cccc(C(=O)O)c1)C(=O)c1cnc2ccccc2c1	cell-free assay	competition with immobilised ligand	1 µM	100%
COc1cnc(Nc2cccc(S(N)(=O)=O)c2)nc1N1CCN(c2ccccc2)CC1	binding	competition with immobilised ligand	1 µM	42%
Cc1cnn2ncc(-c3ccnc(N(C)C)n3)c2c1	binding		1 µM	100%
c1ccc(N2CCN(Cc3nc4ccccc4[nH]3)CC2)nc1	binding	competition with immobilised ligand	1 µM	100%
CN(C)c1nccc(-c2cnn3ncccc23)n1	binding		1 µM	100%
CCOCCn1cc(C(=O)Nc2ccc(-n3nc(-c4cccnc4)cc3C(F)(F)F)cn2)ccc1=O	cell-free assay	competition with immobilised ligand	1 µM	100%
CC1CCCN1c1nccc(-c2cnn3ncccc23)n1 (stereo not drawn)	binding		1 µM	100%
Nc1ncc2c(n1)-c1c([nH]c3ccc(C#CC4CC4)cc13)CCCC2	binding	competition with immobilised ligand	1 µM	100%
CCN1CCN(Cc2ccc(C(=O)Nc3ccc(C)c(Oc4ccc5c(c4)CC(=O)N5)c3)cc2C(F)(F)F)CC1	binding	competition with immobilised ligand	1 µM	100%
O=C(NCC1CCOCC1)c1n[nH]cc1NC(=O)c1c(F)cccc1F	binding	competition with immobilised ligand	1 µM	100%
CC(=O)N1CCC(c2ccc(C(=O)NC(=N)N)cc2C(F)(F)F)CC1	cell-free assay	competition with immobilised ligand	1 µM	100%
Cc1cnc(Nc2ccc(C(=O)N3CCC(N4CCCC4)CC3)cc2)nc1-c1cc2ccccc2s1	binding	competition with immobilised ligand	1 µM	0.1%
Cc1noc([C@H]2C[C@@H](c3ccc(C(F)(F)F)cc3)CN(C(=O)N3CCS(=O)(=O)C3)C2)n1	cell-free assay	competition with immobilised ligand	1 µM	100%
C[C@H]1CCN(c2nccc(-c3cnn4ncccc34)n2)C1	binding		1 µM	90%
O=C(c1ccc(Nc2nccc(-c3cc4ccccc4s3)n2)cc1)N1CCC(N2CCCC2)CC1	binding	competition with immobilised ligand	1 µM	15%
C[C@@H](c1cccc(C#N)c1)n1cc(Cl)cc(C(N)=O)c1=N	cell-free assay	competition with immobilised ligand	1 µM	100%
N[C@@H]1CCN(c2nccc(-c3cnn4ncccc34)n2)C1	binding		1 µM	100%
O=C(NCCCN1CCOCC1)c1ccc(Nc2ncc(Cl)c(-c3ccc(Cl)s3)n2)cc1	binding	competition with immobilised ligand	1 µM	0%
COc1ncc2cc3ccccc3nc2c1C#N	cell-free assay	competition with immobilised ligand	5 µM	88%
CN(C)c1ncc(F)c(-c2cnn3ncccc23)n1	binding		1 µM	88%
